Shown are actives, neighbours in structure and some others; about 5.8% of the full set was active somewhere.
WT yeast gro inh: growth inhibition of WT yeast, mitochondrial fusion screen. AID 1362. inhibition, % at 10 µM. mitochondrial fusion phenotypic screen, WT strain. actives 2.1% (n = 190,000); in the data active means inhibition above about 58%; tested in S. cerevisiae
NCF1 inh: p47phox (human) inhibition. P14598. p47phox/p22phox peptide binding, fluorescence polarization, 2 h. inhibition, % at 24.7 µM. actives 0.53% (n = 220,000). AID 1274;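 active means inhibition above about 30%, limit read from the data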
Cl transport mod: KCC2 (human) Cl- transport modulation. actives 2.2% (n = 190,000). KCC2 cells, thallium flux FluoZin-2 fluorescence. B-score of Tl+ flux slope (higher = more flux/activation; lower = inhibition) at 10 µM. Q9H2X9;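 active means thallium flux slope and its plate-corrected score both differing from the plate sample mean at a set confidence after two filtering rounds, in either direction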;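 further: slope of fluorescence scaled to starting intensity during 10 to 20 s after thallium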
Target sequence (Q9H2X9 whole entry, looked up): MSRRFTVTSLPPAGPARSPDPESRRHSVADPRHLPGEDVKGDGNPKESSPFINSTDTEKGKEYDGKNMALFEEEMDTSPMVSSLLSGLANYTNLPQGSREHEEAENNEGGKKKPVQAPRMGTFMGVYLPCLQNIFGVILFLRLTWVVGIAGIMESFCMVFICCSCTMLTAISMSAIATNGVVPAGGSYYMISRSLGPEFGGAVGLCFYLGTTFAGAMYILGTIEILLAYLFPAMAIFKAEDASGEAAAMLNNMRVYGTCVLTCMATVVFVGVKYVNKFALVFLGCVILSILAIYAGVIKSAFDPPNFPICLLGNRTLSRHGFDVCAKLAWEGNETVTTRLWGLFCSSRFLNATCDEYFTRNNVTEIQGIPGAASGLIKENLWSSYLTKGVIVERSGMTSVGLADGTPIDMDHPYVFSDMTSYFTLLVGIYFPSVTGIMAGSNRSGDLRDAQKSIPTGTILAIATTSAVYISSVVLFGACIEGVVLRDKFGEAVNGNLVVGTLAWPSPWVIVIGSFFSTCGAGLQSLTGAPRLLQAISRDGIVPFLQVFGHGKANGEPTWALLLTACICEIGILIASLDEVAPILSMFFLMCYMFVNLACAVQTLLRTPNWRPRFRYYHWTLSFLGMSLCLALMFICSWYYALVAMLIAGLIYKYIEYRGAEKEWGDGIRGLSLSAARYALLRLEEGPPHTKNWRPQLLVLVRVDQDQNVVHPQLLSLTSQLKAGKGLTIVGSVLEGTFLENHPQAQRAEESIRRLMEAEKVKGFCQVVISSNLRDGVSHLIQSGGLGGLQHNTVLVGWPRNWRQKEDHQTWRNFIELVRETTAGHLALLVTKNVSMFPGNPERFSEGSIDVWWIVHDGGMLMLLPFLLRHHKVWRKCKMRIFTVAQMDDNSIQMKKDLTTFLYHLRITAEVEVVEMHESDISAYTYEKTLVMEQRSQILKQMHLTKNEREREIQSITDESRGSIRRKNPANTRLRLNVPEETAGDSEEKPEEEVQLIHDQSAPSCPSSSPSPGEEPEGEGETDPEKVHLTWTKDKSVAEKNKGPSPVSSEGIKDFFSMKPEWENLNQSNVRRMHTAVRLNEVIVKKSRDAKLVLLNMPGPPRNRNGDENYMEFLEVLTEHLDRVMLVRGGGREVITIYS
ROMK primary: modulators of human ROMK potassium channel | B-score at 10 µM | actives 2% (n = 130,000) | P48048 | Tet-inducible ROMK, thallium flux fluorescence; actives lie on both sides | AID 1918;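 active means signal ratio slope over the read window, or its plate-corrected B-score, at least 3 SD from the plate mean, either direction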;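 further: B-score of the F/F0 ratio slope over 7 to 12 s after thallium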
RBBP9 inh: human RBBP9 hydrolase inhibition; O75884; recombinant RBBP9, FP-Rh probe fluorescence polarization; inhibition, % at 7.94 µM; actives 0.2% (n = 220,000); AID 1515;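 active means inhibition above the campaign mean of all tested compounds plus 3 SD, cut at about 14% in these data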
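System: RBBP9 protein / Buffer or medium: Tris/NaCl buffer pH 8.0 with 0.1% Pluronic / Probe or stimulus: Serine-hydrolase probe FP-Rh, 375 nM pre-mixing / Dosing: 7.94 µM single dose, 0.794% DMSO / Times: enzyme-compound preincubation 30 min, then probe labeling 45 min, 25 °C / Technique: fluorescence polarization (mP), excitation 525 nm, emission 598 nm / Replication: singlicate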
14-3-3 Bad PPI: disrupts binding of bovine 14-3-3 zeta to phospho-Bad peptide. inhibition, % at 21.7 µM. actives 0.71% (n = 220,000). AID 781. TR-FRET 14-3-3zeta/Dy647-pBad peptide displacement, 1 h;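 active means inhibition above about 70%, limit read from the data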
KCC2 sec1: KCC2 (human) modulation, secondary assay; normalised thallium flux (F/F0 slope) at 10 µM; HEK293-KCC2, thallium flux, FluoZin2 fluorescence; hits give high values; shares compounds with Cl transport mod; actives 15% (n = 3,700); AID 1713;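 active means thallium flux slope above the same plate's solvent-only control mean plus 3 SD; inconclusive means the two replicate wells disagree; inactive means no significant difference from solvent-only control wells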
KCC2 bumet counter: bumetanide-insensitive thallium flux in KCC2 cells with ouabain, counter-screen. actives 49% (n = 3,700). normalized thallium flux at 10 µM. HEK293-KCC2 + bumetanide/ouabain, thallium flux FluoZin2; hits give high values. shares compounds with Cl transport mod;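 active means thallium entry rate above the same plate's blocked-transporter control wells by more than 3 SD; inconclusive means the two repeat wells disagree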;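 further: raw slope of fluorescence over initial fluorescence between 10 and 20 s after thallium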
KCC2 secondary2: confirmation of human KCC2 transport modulators. shares compounds with Cl transport mod. HEK293-KCC2, thallium flux FluoZin2 fluorescence; actives lie on both sides; F/F0 rise rate, 10–20 s post-thallium. normalized thallium flux at 10 µM. actives 23% (n = 3,700). AID 1715;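 active means thallium flux slope more than 3 SD above or below the plate's solvent-only control mean, mostly below; inconclusive means the two repeat wells disagreed; inactive means no significant shift from solvent-only controls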
HEK293 Tl flux: parental HEK flux effect, counter-screen; shares compounds with Cl transport mod; HEK293 parental cells, thallium flux FluoZin2, ouabain; baseline-ratio fluorescence slope, 10–20 s after thallium; thallium flux rate (normalised fluorescence) at 10 µM; actives 46% (n = 3,700);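 active means thallium flux rate significantly above the same plate's solvent-only control wells, beyond their mean plus 3 SD; inconclusive means the two replicate wells gave conflicting results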
KCC2 retest ouab: modulates human KCC2 on retest with ouabain; AID 1717; actives 48% (n = 3,700); raw Tl+ flux slope (below DMSO = inhibition, above = activation) at 10 µM; shares compounds with Cl transport mod; HEK293-KCC2, thallium flux FluoZin2 fluorescence; bidirectional: low = inhibitor, high = activator;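 active means thallium flux slope beyond 3 SD from same-plate DMSO control mean in most replicates, usually higher, sometimes lower; inconclusive means repeat tests gave conflicting results; inactive means no significant difference from controls in most replicates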;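 further: slope of initial-normalized fluorescence between seconds 10 and 20 after thallium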
HEK counter2: counter-screen for KCC2 modulators: effect in parental HEK293 cells; AID 1718; thallium flux FluoZin-2 fluorescence slope; thallium flux slope at 10 µM; actives 33% (n = 3,700); shares compounds with Cl transport mod;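 active means thallium flux slope above the same plate's solvent-control mean plus 3 SD in both duplicate wells; inconclusive means duplicate wells that disagreed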;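 further: run without ouabain in cells lacking the KCC2 cotransporter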
Hits are given with their value; i = inactive; ? = inconclusive; nt = no result given.

SMILES	WT yeast gro inh	NCF1 inh	Cl transport mod	ROMK primary	RBBP9 inh	14-3-3 Bad PPI	KCC2 sec1	KCC2 bumet counter	KCC2 secondary2	HEK293 Tl flux	KCC2 retest ouab	HEK counter2
CCCOC(=O)c1ccc(NC(=O)c2ccccc2[N+](=O)[O-])cc1	i	i	i	i	i	i	nt	nt	nt	nt	nt	nt
CCOc1ccc(OCC)c(NC(=O)C2CCCN(c3nc(C)cc(C)n3)C2)c1 (stereo not drawn)	i	i	-3.7	nt	i	i	i	i	?	0.0057	0.014	?
COc1cccc(C(=O)Nc2nnc(-c3cccs3)o2)c1	i	i	5.31	nt	i	i	i	0.0228	i	0.018	0.029	0.0164
Cn1c(CSc2nc3ccccc3s2)n[nH]c1=S	i	i	nt	nt	i	i	?	i	?	i	0.011	?
NC(=S)Nc1nc2ccccc2s1	i	i	102	i	i	i	0.0411	0.0869	0.0508	0.0573	0.0563	0.0607
Nn1c(SCc2cc([N+](=O)[O-])cc3c2OCOC3)nnc1-c1cccnc1	i	i	i	i	i	i	nt	nt	nt	nt	nt	nt
C/C(=N\NC(=O)c1ccc(Cl)c(Cl)c1)c1ccc(Br)s1	i	i	7.2	nt	i	i	i	0.009	i	0.022	0.025	0.017
COc1cccc(C(C(=O)NC2CCCC2)N(C(=O)c2ccco2)c2ccc(-n3cnnn3)c(C)c2)c1OC (stereo not drawn)	i	nt	i	i	i	i	nt	nt	nt	nt	nt	nt
Cc1ccc(-c2cc(-c3ccccc3)nc(N/N=C/c3cccnc3)n2)cc1	nt	nt	i	nt	i	nt	nt	nt	nt	nt	nt	nt
COc1ccc(-c2nn(-c3ccccc3)cc2/C=C(\CC(=O)O)c2nc3ccccc3s2)cc1OC	i	i	-3.81	i	i	i	i	i	i	?	0.0143	i
FC(F)(F)c1ccncc1-c1nnnn1-c1ccc(Cl)cc1	nt	i	i	nt	i	i	nt	nt	nt	nt	nt	nt
Cc1nonc1C1CCCN1C(=O)c1cc(COc2ccc(F)cc2Cl)on1 (stereo not drawn)	i	i	nt	i	i	i	i	i	0.024	?	i	i
Cc1oc(-c2nc3ccccc3n2C)cc1C(=O)c1ccccc1	i	i	-2.94	nt	i	i	i	i	i	i	0.0144	i
Oc1ccc(-c2nnc(-c3ccccc3)c(-c3ccccc3)n2)cc1	i	i	i	nt	i	i	nt	nt	nt	nt	nt	nt
CCCn1c(N2CCC(Cc3ccccc3)CC2)nc2c1c(=O)[nH]c(=O)n2C	67.6	i	nt	i	i	i	i	i	?	?	0.0159	i
O=C(NC(=S)NC1CCCC1)c1ccccc1Br	i	i	8.8	i	i	i	0.013	0.055	i	0.022	?	0.015
O=[N+]([O-])c1cc(/C=N/NC(=S)Nc2ccccc2Cl)ccc1Cl	i	i	7.8	i	i	i	i	0.015	i	0.021	0.029	0.017
Cc1ccc(/C=C(\CCC(=O)O)c2nc3ccccc3s2)cc1[N+](=O)[O-]	i	i	-6.9	i	i	i	i	i	0.022	0.0058	0.01	?
Cc1cccc(C(=O)NC(=S)NNC(=O)Cc2ccccc2)c1	i	i	14	i	i	i	0.019	0.048	i	0.025	0.041	0.015
O=C(Nc1nnc(-c2cccs2)o1)c1ccco1	i	i	i	nt	i	i	nt	nt	nt	nt	nt	nt
C[C@@H]1CCC[C@H](C)N1Cc1nc(Cc2ccccc2Cl)no1	i	i	i	i	i	i	nt	nt	nt	nt	nt	nt
O=C(N/N=C/c1ccco1)c1cccc(N2Cc3ccccc3C2)c1	i	i	i	nt	i	i	nt	nt	nt	nt	nt	nt
Cc1cc(/C=c2\sc3nc4ccccc4n3c2=O)c(C)n1-c1ccc(C(=O)O)cc1	i	i	i	i	i	i	nt	nt	nt	nt	nt	nt
CC1=NCCN1CCNC(=O)Nc1ccc(C(C)(C)C)cc1	nt	i	i	nt	i	i	nt	nt	nt	nt	nt	nt
Cc1cccc(OC(C)C(=O)N/N=C\c2ccncc2)c1 (stereo not drawn)	i	nt	i	i	i	i	nt	nt	nt	nt	nt	nt
SMILES	WT yeast gro inh	NCF1 inh	Cl transport mod	ROMK primary	RBBP9 inh	14-3-3 Bad PPI	KCC2 sec1	KCC2 bumet counter	KCC2 secondary2	HEK293 Tl flux	KCC2 retest ouab	HEK counter2
CCCCCN(C(=O)NC(=O)Nc1ccc(C)cc1)S(=O)(=O)c1ccccc1	i	i	i	nt	i	i	nt	nt	nt	nt	nt	nt
Cc1ccc(C)c(NC(=O)COC(=O)CCC(=O)c2cccs2)c1	i	i	i	i	i	i	nt	nt	nt	nt	nt	nt
CCN(CCCn1c(=S)[nH]c2ccc(N3CCOCC3)cc2c1=O)c1ccccc1	i	i	4.86	i	i	i	0.0123	0.0165	i	0.00949	0.0522	0.0111
Cc1ccc(C(=O)O)cc1-c1ccc(/C=C2/NC(=O)N(c3ccccc3)C2=O)o1	i	i	-4.6	i	i	i	i	i	0.022	i	0.014	i
O=C1S/C(=C/c2ccc(N3CCOCC3)o2)C(=O)N1Cc1ccc(F)cc1	i	i	nt	nt	i	i	nt	nt	nt	nt	nt	nt
Cc1ccc(SCCNC(=S)Nc2ccc(C)c(C)c2)cc1	i	i	i	nt	i	i	nt	nt	nt	nt	nt	nt
N#CCCCSc1ncccc1-c1nc2ccccc2[nH]1	i	i	i	i	i	i	i	i	i	i	i	i
CCCCn1c(-c2csc(CC)c2)n[nH]c1=S	67	i	14	nt	i	i	0.012	0.054	i	0.022	0.044	0.012
CC1(CCc2ccccc2)NC(=O)N(CC(=O)Nc2ccc3c(c2)OCCO3)C1=O (stereo not drawn)	i	i	i	i	i	i	nt	nt	nt	nt	nt	nt
Cc1ncoc1C(=O)N1CCCC(C(=O)c2ccc(-c3ccccc3)cc2)C1 (stereo not drawn)	68	i	-3.3	i	i	i	?	i	i	i	0.021	?
O=C(NC(=S)Nc1cccc([N+](=O)[O-])c1)c1ccccc1	nt	i	12	nt	i	i	i	0.03	i	?	i	?
Cc1cccc(C)c1-n1cccc1/C=C1/C(=N)N2C(=NC1=O)SN=C2S(C)(=O)=O	i	i	-4.51	i	i	i	i	i	i	i	0.0148	i
Cc1ccc(C(=O)NC(=S)Nc2cccc(NC(=O)c3ccccc3)c2)cc1[N+](=O)[O-]	i	i	i	i	i	i	nt	nt	nt	nt	nt	nt
CCn1c(SCC(N)=O)nnc1-c1ccc(S(=O)(=O)N2CCN(C)CC2)cc1	i	i	3.7	i	i	i	i	i	i	?	i	?

Screening data deposited in PubChem by several laboratories.
